This note sets out measurements from ChEMBL document CHEMBL3393009 (J Med Chem, 2015).

Each structure is given as a SMILES string.

The nature of series [1]: Clearance in human liver microsomes. The class given is ADME. The conditions noted are these: read-out: CLH. The essentials:
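Human liver microsomal clearance.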

Series [2] has as its target Serine/threonine-protein kinase 26 (Homo sapiens, UniProt Q9P289). Kind of series: Inhibition of human recombinant MST4 using Ser/Thr peptide 7 substrate after 60 mins by Z-Lyte assay. The essentials: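 Z-Lyte FRET assay, final 2 μM Ser/Thr peptide 7, 75 μM ATP, 18 nM kinase. Buffer 50 mM HEPES (pH 7.0 for MST2, 7.5 for MST4), 10 mM MgCl2, 1 mM EGTA, 0.01% Brij-35. Stopped at 45 min (MST2) or 60 min (MST4). Excitation 400 nm, emission 445/520 ratio converted to percent phosphorylation for IC50.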

Series [3] can be described thus: AUC in rat at 5 mg/kg, po. The format is ADME, organism-based. The following applies: plasma. Set-up: dose 5 mg/kg, route oral.
Series [4] is described as follows: Oral bioavailability in rat at 5 mg/kg. The format is ADME, organism-based. The following applies: in vivo.
Series [5] in a line: Cmax in dog at 5 mg/kg, po. Also on record: dose 5 mg/kg, route oral. The conditions noted are these: in vivo. The format is ADME, organism-based, Canis lupus familiaris.
Series [6] in a line: AUC in dog at 5 mg/kg, po. The format is ADME, organism-based, Canis lupus familiaris. Set-up: dose 5 mg/kg, route oral. The conditions noted are these: plasma.
A short description of series [7]: Half life in dog at 5 mg/kg, po. The class given is ADME, organism-based, Canis lupus familiaris. Set-up: dose 5 mg/kg, route oral. The following applies: in vivo.
The next series has as its system Canis familiaris. Description: Volume of distribution at steady state in dog at 5 mg/kg, po. The format is ADME, organism-based, Canis lupus familiaris. Also on record: dose 5 mg/kg, route oral. The following applies: in vivo.
The nature of series [8]: Oral bioavailability in dog at 5 mg/kg. The conditions noted are these: in vivo. The class given is ADME, organism-based, Canis lupus familiaris.
Series [9] is described as follows: Cmax in non-human primate at 5 mg/kg, po. The class given is ADME, organism-based. Set-up: dose 5 mg/kg, route oral. The following applies: monkey, in vivo.
Series [10] is described as follows: Half life in non-human primate at 5 mg/kg, po. The format is ADME, organism-based. Set-up: dose 5 mg/kg, route oral. The conditions noted are these: monkey, in vivo.
The test system of another series is Mus musculus. Description: Inhibition of wild type LRRK2 […] phosphorylation in BAC-transgenic C57BL/6J mouse brain at 3 to 100 mg/kg, sc measured after 90 mins post dose. The conditions noted are these: dose mg/kg 3-100; route subcutaneous. The class given is functional. The essentials: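 Mice given compound subcutaneously in 10% NMP/20% SBECD vehicle: four-month-old C57BL/6J (wild type) or seven-month-old LRRK2 BAC-Tg G2019S. Tissues collected 90 min after dose. pS935, and pS1292 (custom antibody) in transgenic brain, read by Western blot of brain/kidney lysates against vehicle controls. Mean ± SEM.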

Series [11] relates to Rattus norvegicus. Kind of series: Toxicity in Wistar Han rat assessed as changes in clinical chemistry parameters at 6 to 60 mg/kg, po bid for 14 days. The class given is organism-based. The following applies: in vivo, 336 h. Also on record: dose 6-60 mg/kg, route oral. The essentials: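 Wistar Han rats (200–300 g, 8–11 weeks) dosed by oral gavage twice daily for 14 days. Vehicle: 10% propylene glycol/20% PEG400/70% methylcellulose solution. RBC parameters, electrolytes, food consumption, body weight, clinical chemistry and urinary biomarkers recorded.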

Series [12] has as its system Rattus norvegicus. Kind of series: fCmax in Wistar Han rat at 20 mg/kg, po bid for 14 days. The class given is ADME, organism-based. Also on record: dose 20 mg/kg, route oral. The following applies: in vivo, 336 h.
Series [13] relates to Rattus norvegicus. Kind of series: fCmax in Wistar Han rat at 60 mg/kg, po bid for 14 days. The following applies: in vivo, 336 h. The class given is ADME, organism-based. Also on record: dose 60 mg/kg, route oral.
Series [14] in a line: Drug coverage index, ratio fCmax in Wistar Han rat at 6 mg/kg, po bid for 14 days to IC50 for LRRK2 […] phosphorylation in Wistar Han rat brain at 6 to 60 mg/kg, po bid for 14 days. The format is ADME, organism-based. The conditions noted are these: in vivo, 336 h. Put shortly: (§1)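 Wistar Han rats (200–300 g, 8–11 weeks old) were dosed by oral gavage twice daily for 14 days. Vehicle was 10% propylene glycol/20% PEG400/70% 9.5% methocellulose.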

A short description of series [15]: Drug coverage index, ratio fCmax in Wistar Han rat at 20 mg/kg, po bid for 14 days to IC50 for LRRK2 […] phosphorylation in Wistar Han rat brain at 6 to 60 mg/kg, po bid for 14 days. The format is ADME, organism-based. The following applies: in vivo, 336 h. Put shortly:
as §1

Series [16] in a line: Drug coverage index, ratio fCmax in Wistar Han rat at 60 mg/kg, po bid for 14 days to IC50 for LRRK2 S395 phosphorylation in Wistar Han rat brain at 6 to 60 mg/kg, po bid for 14 days. The conditions noted are these: in vivo, 336 h. The format is ADME, organism-based. The essentials:
as §1

The test system of series [17] is Rattus norvegicus. Description: fAUC in Wistar Han rat at 20 mg/kg, po bid for 14 days. The format is ADME, organism-based. Set-up: dose 20 mg/kg, route oral. The following applies: in vivo, 336 h. The essentials: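 Wistar Han rats dosed orally twice daily in 10% propylene glycol/20% PEG400/methylcellulose vehicle. Unbound plasma exposure measured on days 1 and 11.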

Series [18] relates to Rattus norvegicus. Kind of series: Drug coverage index, ratio fAUC in Wistar Han rat at 6 mg/kg, po bid for 14 days to IC50 for LRRK2 […] phosphorylation in Wistar Han rat brain at 6 to 60 mg/kg, po bid for 14 days. The class given is ADME, organism-based. The conditions noted are these: in vivo, 336 h. Put shortly:
as §1

Series [19] in a line: Cytotoxicity against human THLE cells by in-vitro ATP depletion assay. The class given is cell-based.

Sequence of Serine/threonine-protein kinase 26 (Q9P289 whole entry): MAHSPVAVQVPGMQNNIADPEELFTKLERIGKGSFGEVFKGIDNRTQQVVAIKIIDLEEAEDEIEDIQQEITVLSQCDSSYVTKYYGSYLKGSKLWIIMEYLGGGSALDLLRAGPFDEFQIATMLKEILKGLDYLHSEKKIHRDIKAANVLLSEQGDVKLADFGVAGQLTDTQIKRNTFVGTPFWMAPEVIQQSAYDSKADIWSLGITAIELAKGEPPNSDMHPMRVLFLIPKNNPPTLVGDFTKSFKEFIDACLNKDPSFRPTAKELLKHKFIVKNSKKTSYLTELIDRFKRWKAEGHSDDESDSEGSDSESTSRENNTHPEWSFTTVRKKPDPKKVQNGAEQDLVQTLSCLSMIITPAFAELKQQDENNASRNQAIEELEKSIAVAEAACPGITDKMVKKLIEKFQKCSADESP

For `N#Cc1cccc(-c2c[nH]c3ncnc(N4CCOCC4)c23)c1`, the CLint scaled in series [1] is 36 mL/min/kg. The half-inhibitory concentration (IC50) in [2] is 178 nM; in series [19], over 223000 nM. For the same compound, the area under the curve (AUC) in series [3] worked out at 629 ng·h/mL; in series [6], 10 ng·h/mL. In addition, the bioavailability in series [4] worked out at 41%; in series [8], 0.6%. For the same compound, the highest concentration (Cmax) came out at 15 ng/mL in series [5] and 25 ng/mL in series [9]. Besides, the results for the half-life in series [7] and in [10] were 0.78 h and 2.27 h, respectively. In addition, in the series with Canis familiaris, the Vdss stood at 0.92 L/kg. The fIC50 in the series with Mus musculus amounted to 8 nM. Also, the Activity result in the series with Rattus norvegicus [11] is given as “Non-toxic”. Also, the fCmax in the series on Rattus norvegicus [12] stood at 380 nM; with Rattus norvegicus [13], 1050 nM. Also, the Ratio was found to be 6 in series [14], 25 in [15], 70 in series [16] and 2 in the series on Rattus norvegicus [18]. Also, the fAUC in the series on Rattus norvegicus [17] is 4.14 µM·h.
